Assay outcomes from PubChem.
Bcl-W Bim block = disrupts Bim peptide binding to human Bcl-W; Q92843; AID 952; hit rate 0.02% among 190,000; bead-based flow cytometry; inhibition, % at 10 µM;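 also: 0% = bound tracer without compound and 100% = peptide blocker; higher means less fluorescent Bim peptide bound to Bcl-W beads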
Bim-Bcl-2 = inhibitors of Bim-Bcl-2 interaction, human; inhibition, % at 10 µM; Bead-based flow cytometry, Bim peptide-Bcl-2 binding; hit rate 0.06% among 190,000; P10415; in the data active = inhibition above about 40%;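 also: 0% = no compound wells with probe peptide and 100% = reference peptide inhibitor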
Target sequence (P10415 whole entry, looked up): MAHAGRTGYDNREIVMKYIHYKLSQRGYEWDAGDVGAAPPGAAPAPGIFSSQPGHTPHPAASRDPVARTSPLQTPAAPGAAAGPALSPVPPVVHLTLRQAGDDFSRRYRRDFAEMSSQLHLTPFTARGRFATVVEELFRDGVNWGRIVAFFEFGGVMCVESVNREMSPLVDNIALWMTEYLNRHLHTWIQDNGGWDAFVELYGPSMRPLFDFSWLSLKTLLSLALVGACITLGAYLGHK
Bim-Bfl-1 = human Bim-Bfl-1 interaction inhibition. hit rate 0.12% among 190,000. inhibition, % at 10 µM. Bead-based flow cytometry, Bim-Bfl-1 binding inhibition. Q16548;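 also: 0% = wells without compound plus tracer and 100% = blocker peptide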
Calb biofilm kill = mixtures killing C. albicans biofilm. hit rate 0.02% among 120,000. AID 1242. C. albicans biofilm persisters + clotrimazole, fluorescence viability; primary screen in compound mixtures of four per well. inhibition, % at 7.6 µM;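 active = inhibition above 30.3% in the primary screen of four-compound pools, then above 30% when the compound was retested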;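 also: compounds exposed to preformed 24 h biofilms for 48 h; 0% = untreated biofilm control and 100% = clotrimazole plus chlorhexidine kill blank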
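System: C. albicans CAF4-2 wild-type biofilms; Medium: RPMI/MOPS medium, pH 7.0; Reagent: Clotrimazole, 50 µg/mL; Times: biofilm formation 24 h, compound exposure 48 h, 37 °C; Detection: 2-h Alamar Blue fluorescence, 535/590 nm excitation/emission; Evaluation: percent inhibition of biofilm viability.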
Bim-Bcl-XL = human Bim-Bcl-XL interaction inhibition. Q07817. Bim peptide-Bcl-XL binding, bead flow cytometry, fluorescence. inhibition, % at 10 µM. hit rate 0.04% among 190,000
Target sequence (Q07817 whole entry, looked up): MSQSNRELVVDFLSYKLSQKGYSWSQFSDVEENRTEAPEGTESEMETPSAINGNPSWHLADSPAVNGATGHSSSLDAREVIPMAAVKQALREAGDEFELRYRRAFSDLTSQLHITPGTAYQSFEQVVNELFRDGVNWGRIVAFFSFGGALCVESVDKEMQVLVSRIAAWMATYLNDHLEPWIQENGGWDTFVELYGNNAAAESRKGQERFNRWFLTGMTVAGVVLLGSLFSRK
Bim-Bcl-B = disrupts Bim peptide binding to human Bcl-B | AID 951 | Q9HD36 | bead-based flow cytometry | inhibition, % at 10 µM | hit rate 0.073% among 190,000;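 also: 0% = tracer peptide without compound and 100% = reference inhibitor peptide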
* hit, by the source's call; . = no result shown. Most compounds without a hit are left out; they make up all but 0.17% or so of the library. Rule as the data show it, unless noted: active = inhibition above about 40%.

SMILES	Bcl-W Bim block	Bim-Bcl-2	Bim-Bfl-1	Calb biofilm kill	Bim-Bcl-XL	Bim-Bcl-B
COc1cc(NCCCCCCCN)c2ncccc2c1	48*	51*	36	21	49*	71*
Cn1cccc1C(C#N)c1ncc(C(F)(F)F)cc1Cl (stereo unspecified)	-2	0	-3	-21	-2	0
Oc1ccc(C2=Nn3c(nnc3-c3ccco3)SC2)cc1O	35	17	15	.	55*	36
CCCCc1ccc(NC(=S)NCc2ccc(OC)cc2)cc1	-1	44*	17	10	-1	51*
Cc1sc(NC(=O)Cn2cnnn2)nc1-c1ccc(Cl)cc1	7	84*	53*	13	20	67*
CN(C)CCNC(=O)C(=O)C1C(=O)Nc2ccccc21 (stereo unspecified)	-6	78*	52*	8	0	70*
CN=c1scc(-c2ccc(F)cc2)n1/N=C/c1ccc(O)c(O)c1	0	3	5	8	-2	0
CCOC(=O)c1nn(-c2cccc(C)c2)c2nnc(Cc3ccc(C)cc3)c(=O)n12	-2	-1	0	12	-4	-7
CCOC(=O)C1=C(C)N(C)C(=O)NC1c1cc2c(cc1[N+](=O)[O-])OCO2 (stereo unspecified)	0	-5	-3	1	-2	-9
CNc1nc2ccccc2n1/N=C/c1cccc(OC)c1OC	29	92*	.	.	38	.
O=C(NCc1ccc(OC(F)(F)F)cc1)C1CC(c2ccccc2C(F)(F)F)=NO1 (stereo unspecified)	.	.	.	15	.	.
O=C(NCC(=O)N(CC1CCCO1)C1(C(=O)NC2CCCCC2)CCCCC1)c1ccccc1 (stereo unspecified)	2	-5	-11	.	3	-8
COc1ccc(-c2nc(NC(=O)Cn3cnnn3)sc2C)cc1	0	2	-2	11	-2	-3
Cn1c(CCNC(=O)C2CCCCC2)nc2cc(NC(=O)c3cccs3)ccc21	8	91*	59*	6	15	86*
CCC(=O)N(C1=C(NC)C(=O)c2ccccc2C1=O)C(C)C	-2	-3	-4	1	-1	-3
Cc1ccc(Nc2nc(N)nc(CN3CCN(Cc4ccc5c(c4)OCO5)CC3)n2)cc1Cl	-7	-4	-4	.	0	-4
NS(=O)(=O)c1cccc(NC(=S)NC(=O)C23CC4CC(CC(C4)C2)C3)c1	-3	2	0	9	-5	-8
COc1cc(/C=N/Nc2nn3cnnc3c3ccccc23)ccc1O	27	8	3	.	42*	27
CCOC(CNc1ncnc2c1cnn2C)OCC	-3	-3	-5	8	0	0
c1ccc(Cn2c3ccccc3c3nnc(SCCN4CCCCC4)nc32)cc1	.	.	.	21	.	.
COCCn1c(N)c(C(=O)Nc2sc3c(c2C(=O)OC)CCCC3)c2nc3ccccc3nc21	27	17	7	.	41*	25
Clc1nc2ccccc2cc1/C=N/Nc1nc2ccccc2[nH]1	58*	93*	69*	19	58*	94*
COC(=O)Cc1cc(=O)[nH]c(Nc2nc3ccccc3o2)n1	13	-5	64*	.	4	-2
COC(=O)c1scc(C)c1-n1ccc(C(=O)C(=O)N(C)C)c1	-3	-4	-3	13	-1	-3
CC(C)(C)c1ccc(-c2cn(-c3ccc(Br)cc3)c3[n+]2CCCS3)cc1	0	-1	-1	31*	-2	-2
SMILES	Bcl-W Bim block	Bim-Bcl-2	Bim-Bfl-1	Calb biofilm kill	Bim-Bcl-XL	Bim-Bcl-B
CCOC(=O)Cn1nc(-c2ccccc2)c2cnc3ccc(CC)cc3c21	0	0	1	9	-3	0
COc1cc(C=Nc2cccc(C)c2)c(O)c([N+](=O)[O-])c1	23	44*	42*	15	30	58*
N/C(Cc1ccc(Cl)c(Cl)c1)=N\OC(=O)c1cccs1	15	29	14	.	8	41*
O=C(NCCCN1CCN(c2ccccc2F)CC1)Nc1ccccc1[N+](=O)[O-]	-3	0	2	18	0	-4
Cc1ccc(NC2=C(NC(=O)c3ccccc3)C(=O)c3ccccc3C2=O)cc1Cl	23	13	50*	23	1	0
O=[N+]([O-])c1ccc(-c2cnc(SCc3ccccc3Cl)[nH]2)cc1	12	80*	59*	.	14	81*
CCCCCC1CC(CC(=O)Nc2ccc([N+](=O)[O-])cc2)C(=O)O1 (stereo unspecified)	14	21	26	9	24	10
NC(=O)c1c(NC(=O)C2CCCO2)sc2c1CCCC2 (stereo unspecified)	32	30	39	6	42*	28
COc1ccccc1OCc1ccc(C(=O)Nc2ccccc2F)cc1	1	47*	9	15	2	63*
COC(=O)c1cc2c(-c3ccccc3)cc3ccccn3c-2c1C(=O)OC	5	-2	-9	.	-16	-6
N#Cc1c(-c2ccncc2)c2c([nH]c1=S)CCCC2	0	-2	2	.	0	-9
CC(=O)NCCc1nc2cc(NC(=O)c3cccs3)ccc2n1C	1	-4	-3	12	-1	-1
CSc1nnc2c3cc(C)ccc3n(Cc3ccccc3)c2n1	18	48*	20	.	14	39
O=C1Nc2ccc([N+](=O)[O-])cc2OC1CCN1CCN(Cc2ccc3c(c2)OCO3)CC1 (stereo unspecified)	-2	72*	47*	21	0	73*
CCCCCCc1cc2cc(C(=O)NCc3ccccc3)c(=N)oc2cc1O	-2	2	0	14	-3	0
CN(C)/C=C/C(=O)c1ccc(Cl)cc1Cl	-3	-3	-6	17	-1	-1
CCN(CC)c1ccc(Nc2nc(N3CCOCC3)c3ccccc3n2)cc1	23	11	54*	.	-2	-33
C/C(=N\NC(=O)Cc1cccn1C)c1ccc2ccccc2c1	19	50*	15	.	29	46*
CCCOc1ccc(NC(=O)C2CC(=O)N(C)C(=Nc3cccc(OC)c3)S2)cc1 (stereo unspecified)	0	-2	-10	12	-4	-6
CS(=O)(=O)Nc1ccc(C2=NN(S(=O)(=O)c3ccc(F)cc3)C(c3ccco3)C2)cc1 (stereo unspecified)	0	-1	-4	8	0	-3
O=C1c2ccccc2-c2onc3ccc(NCCCn4ccnc4)c1c23	94*	88*	79*	.	100*	92*
CC1(C)SC(=S)N(NC(=O)Nc2ccccc2)C1N(O)C(=O)Nc1cccc2ccccc12 (stereo unspecified)	37	38	48*	4	45*	32
Cc1cc(Nc2cc(Cl)cc(Cl)c2)nc(N)n1	.	.	.	10	.	.
Cc1ccc(OCC(=O)c2ccc(Cl)s2)c([N+](=O)[O-])n1	2	0	7	9	-4	-34
O=C(O)CC1S/C(=N/N=C/C=C/c2ccccc2[N+](=O)[O-])NC1=O (stereo unspecified)	34	34	46*	6	50*	28
CCC(/C=C1\Sc2ccc(OC)cc2N1CCO)=C\c1sc2ccc(OC)cc2[n+]1CCO	40*	60*	62*	16	51*	14
